PMC11445516 (Nature Communications, 2024)

Tests used:
[1] = biological target: human placental alkaline phosphatase (Homo sapiens, UniProt P05187); assay: Hydrolysis in human placental alkaline phosphatase solution; type: in vitro ADME; conditions: human placental ALP 0.5 unit/mL, prodrug 100 μM, Tris pH 7.6, 37 °C
BxPC-3 xenograft = assay: Efficacy study in BxPC-3 pancreatic cancer xenograft mouse model; type: in vivo
Procedure, shortened: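 Female Foxn nu/nu mice (4 weeks old on arrival) received 3.5 × 10^6 BxPC-3 cells in 50:50 Cultrex BME:DMEM, injected subcutaneously into the right hind flank. At ~95 mm3 they were stratified into four groups of eight. […] Dosing ran 21 days, then 25 days of follow-up. Caliper volume, (W² × L)/2, and body weight were recorded biweekly. Analysis used a mixed model with Dunnett post hoc.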

[2] = previously measured; cited from earlier work
[3] = through a range of pH's; cited from earlier work

human placental alkaline phosphatase, sequence (P05187 23-535): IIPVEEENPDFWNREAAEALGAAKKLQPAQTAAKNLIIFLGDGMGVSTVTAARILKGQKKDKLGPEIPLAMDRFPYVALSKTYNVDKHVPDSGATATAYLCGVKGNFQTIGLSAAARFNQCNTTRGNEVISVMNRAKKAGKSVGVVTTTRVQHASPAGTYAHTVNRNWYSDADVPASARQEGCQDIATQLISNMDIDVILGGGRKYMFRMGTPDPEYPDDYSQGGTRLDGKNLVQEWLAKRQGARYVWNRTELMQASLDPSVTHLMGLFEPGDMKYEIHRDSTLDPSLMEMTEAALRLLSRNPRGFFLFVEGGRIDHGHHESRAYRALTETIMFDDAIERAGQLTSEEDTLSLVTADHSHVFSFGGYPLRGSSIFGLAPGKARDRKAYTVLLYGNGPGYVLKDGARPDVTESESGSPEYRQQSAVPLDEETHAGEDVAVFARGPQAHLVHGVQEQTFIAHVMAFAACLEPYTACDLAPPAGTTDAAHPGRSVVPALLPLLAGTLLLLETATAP

Compound: CC(=O)O[C@H]1C(=O)[C@@]2(C)[C@H]([C@H](OC(=O)c3ccccc3)[C@]3(O)C[C@H](OC(=O)[C@H](OC(=O)OCc4cc(C(=O)O)ccc4OP(=O)(O)O)[C@@H](NC(=O)c4ccccc4)c4ccccc4)C(C)=C1C3(C)C)[C@]1(OC(C)=O)CO[C@@H]1C[C@@H]2O [Compound 8i, 3-((((((1S,2 R)-1-benzamido-3-(((2aR,4S,4aS,6 R,9S,11S,12S,12aR,12bS)-6,12b-diacetoxy-12-(benzoyloxy)-4,11-dihydroxy-4a,8,13,13-tetramethyl-5-oxo-2a,3,4,4a,5,6,9,10,11,12,12a,12b-dodecahydro-1H-7,11-methanocyclodeca[3,4]benzo[1,2-b]oxet-9-yl)oxy)-3-oxo-1-phenylpropan−2-yl)oxy)carbonyl)oxy)methyl)-4-(phosphonooxy)benzoic acid]
- Hydrolysis rate in ALP (drug formation rate) [1]: 2.13 pmol/min

Compound: CC(=O)O[C@H]1C(=O)[C@@]2(C)[C@H]([C@H](OC(=O)c3ccccc3)[C@]3(O)C[C@H](OC(=O)[C@H](O)[C@@H](NC(=O)c4ccccc4)c4ccccc4)C(C)=C1C3(C)C)[C@]1(OC(C)=O)CO[C@@H]1C[C@@H]2O [Paclitaxel, paclitaxel, reference compound]
- Tumor growth inhibition (TGI) (BxPC-3 xenograft; 12.5 mg/kg IV QWK in Cremophor EL, following the 21-day dosing period): 78%
- Tumor growth inhibition (TGI) (BxPC-3 xenograft; 12.5 mg/kg IV QWK in Cremophor EL, following the 25-day observation period): 51%
- Oral bioavailability [2]: < 6%

Compound: CC(=O)O[C@H]1C(=O)[C@@]2(C)[C@H]([C@H](OC(=O)c3ccccc3)[C@]3(O)C[C@H](OC(=O)[C@H](OC(=O)OCc4cc(P(=O)(O)O)ccc4OP(=O)(O)O)[C@@H](NC(=O)c4ccccc4)c4ccccc4)C(C)=C1C3(C)C)[C@]1(OC(C)=O)CO[C@@H]1C[C@@H]2O [Compound 8vi, (3-((((((1S,2 R)-1-benzamido-3-(((2aR,4S,4aS,6 R,9S,11S,12S,12aR,12bS)-6,12b-diacetoxy-12-(benzoyloxy)-4,11-dihydroxy-4ª,8,13,13-tetramethyl−5-oxo-2ª,3,4,4ª,5,6,9,10,11,12,12ª,12b-dodecahydro-1H-7,11-methanocyclodeca[3,4]benzo[1,2-b]oxet-9-yl)oxy)-3-oxo-1-phenylpropan-2-yl)oxy)carbonyl)oxy)methyl)-4-(phosphonooxy)phenyl)phosphonic acid]
- Hydrolysis rate in ALP (drug formation rate) [1]: 1.44 pmol/min
- Tumor growth inhibition (TGI) (BxPC-3 xenograft; 25 mg/kg PO QOD in saline, following the 21-day dosing period): –15%
- Tumor growth inhibition (TGI) (BxPC-3 xenograft; 75 mg/kg PO QOD in saline, following the 25-day observation period): 84%
- Toxicity during dosing (BxPC-3 xenograft; 25 and 75 mg/kg PO QOD, 21 days): no appreciable toxicity

Compound: CNC(=O)c1ccc(N2C(=S)N(c3ccc(C#N)c(C(F)(F)F)c3)C(=O)C2(C)C)cc1F [Enzalutamide, enzalutamide]
- Solubility in water [3]: < 0.1 µg/mL
